Common to all, as to assay type: functional
The subject of assay [1] is Aeromonas caviae. Nature of the assay: Antimicrobial activity against Aeromonas caviae A324R expressing metallo-beta-lactamase IMP-19 by broth dilution method. Put shortly:
(§1)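 Beta-lactam MICs by standard broth dilution per CLSI criteria. Recombinant DH5alpha(pIP19) carries blaIMP-19 subcloned into pK18, selected on kanamycin 30 µg/ml plus ceftazidime 4 µg/ml. DH5alpha(pJDB2) carries the 35 kb native plasmid extracted by alkaline lysis.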
For orientation: Dilution methods test growth across graded concentrations, often in twofold steps.

The subject of assay [2] is Aeromonas caviae. Description: Antimicrobial activity against Aeromonas caviae A324R by disk diffusion method. In a few lines: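 Disk diffusion per CLSI criteria, read as inhibition zone diameter in mm.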
Assay [3] concerns Escherichia coli. Nature of the assay: Antimicrobial activity against Escherichia coli DH5alpha expressing pJDB2 containing Aeromonas caviae A324R metallo-beta-lactamase gene by broth dilution method. In a few lines: as §1
Assay [4] concerns Escherichia coli. Nature of the assay: Antimicrobial activity against Escherichia coli DH5alpha expressing pIP19 containing Aeromonas caviae A324R metallo-beta-lactamase blaIMP-19 gene by broth dilution method. Put shortly: as §1
Assay [5] relates to Escherichia coli. Description: Antimicrobial activity against Escherichia coli DH5alpha by broth dilution method. In a few lines:
as §1

Converted amounts (≈) assume the structure as drawn. Where only a bound is given, the exact number is not on record here.

Regarding `C[C@H]1[C@H](NC(=O)/C(=N\OC(C)(C)C(=O)O)c2csc(N)n2)C(=O)N1S(=O)(=O)O` [AZTREONAM], the results for the MIC in the assay with Aeromonas caviae [1], against Escherichia coli [3] and against Escherichia coli [4] were 512 µg/mL (≈ 1180 µM), 256 µg/mL (≈ 588 µM) and 256 µg/mL (≈ 588 µM), respectively. Also, the “diameter of the inhibition zone (DIZ)” value in the assay with Aeromonas caviae [2] amounted to 24 mm.
Consider `Cc1nnc(SCC2=C(C(=O)O)N3C(=O)[C@@H](NC(=O)Cn4cnnn4)[C@H]3SC2)s1` [CEFAZOLIN], for which the minimal inhibitory concentration (MIC) in the assay with Aeromonas caviae [1] is 1020 µg/mL (≈ 2250 µM); with Escherichia coli [5], at most 1 µg/mL; against Escherichia coli [3], 256 µg/mL (≈ 563 µM); in the assay with Escherichia coli [4], 256 µg/mL (≈ 563 µM).
For the molecule `CO[C@@]1(NC(=O)Cc2cccs2)C(=O)N2C(C(=O)O)=C(COC(N)=O)CS[C@@H]21` [CEFOXITIN], the MIC was found to be 512 µg/mL (≈ 1200 µM) against Aeromonas caviae [1], 2 µg/mL (≈ 4.68 µM) with Escherichia coli [5], 256 µg/mL (≈ 599 µM) in the assay on Escherichia coli [3] and 512 µg/mL (≈ 1200 µM) in the assay on Escherichia coli [4].
`CC(C)(O/N=C(\C(=O)N[C@@H]1C(=O)N2C(C(=O)[O-])=C(C[n+]3ccccc3)CS[C@H]12)c1csc(N)n1)C(=O)O` [CEFTAZIDIME]: the minimal inhibitory concentration (MIC) in the assay with Aeromonas caviae [1] came to 1020 µg/mL (≈ 1870 µM); against Escherichia coli [5], 4 µg/mL (≈ 7.32 µM); in the assay on Escherichia coli [3] it was 128 µg/mL (≈ 234 µM); in the assay on Escherichia coli [4], 512 µg/mL (≈ 937 µM).
For the molecule `O=C(O)[C@H]1/C(=C/CO)O[C@@H]2CC(=O)N21` [CLAVULANIC ACID], the MIC with Aeromonas caviae [1] turned out to be 16 µg/mL (≈ 80.3 µM); in the assay on Escherichia coli [5] it was 0.5 µg/mL (≈ 2.51 µM); with Escherichia coli [3], 4 µg/mL (≈ 20.1 µM); against Escherichia coli [4], 8 µg/mL (≈ 40.2 µM).
As for `C[C@@H](O)[C@H]1C(=O)N2C(C(=O)O)=C(SCCNC=N)C[C@H]12` [IMIPENEM ANHYDROUS], the MIC in the assay with Aeromonas caviae [1] was determined as 8 µg/mL (≈ 26.7 µM); with Escherichia coli [3], 0.25 µg/mL (≈ 0.835 µM); in the assay on Escherichia coli [4], 0.25 µg/mL (≈ 0.835 µM). Besides, the “diameter of the inhibition zone (DIZ)” value in the assay on Aeromonas caviae [2] is given as 27 mm.
For `C[C@@H](O)[C@H]1C(=O)N2C(C(=O)O)=C(S[C@@H]3CN[C@H](C(=O)N(C)C)C3)[C@H](C)[C@H]12` [MEROPENEM], the MIC with Aeromonas caviae [1] was 1020 µg/mL (≈ 2670 µM); against Escherichia coli [5] it was at most 1 µg/mL; against Escherichia coli [3], 256 µg/mL (≈ 668 µM); in the assay on Escherichia coli [4], 512 µg/mL (≈ 1340 µM).
Take `CCN1CCN(C(=O)N[C@@H](C(=O)N[C@@H]2C(=O)N3[C@@H]2SC(C)(C)[C@@H]3C(=O)O)c2ccccc2)C(=O)C1=O` [PIPERACILLIN]: the MIC stood at 256 µg/mL (≈ 495 µM) against Aeromonas caviae [1], 1 µg/mL (≈ 1.93 µM) in the assay with Escherichia coli [5], 8 µg/mL (≈ 15.5 µM) in the assay on Escherichia coli [3] and 2 µg/mL (≈ 3.86 µM) with Escherichia coli [4].
Regarding `C[C@]1(Cn2ccnn2)[C@H](C(=O)O)N2C(=O)C[C@H]2S1(=O)=O` [TAZOBACTAM], the MIC in the assay on Aeromonas caviae [1] is 1 µg/mL (≈ 3.33 µM); in the assay on Escherichia coli [5], at most 0.25 µg/mL; in the assay on Escherichia coli [3] it was 0.5 µg/mL (≈ 1.67 µM); against Escherichia coli [4], 0.5 µg/mL (≈ 1.67 µM).
With `CC1(C)S[C@@H]2[C@H](NC(=O)[C@H](C(=O)O)c3ccsc3)C(=O)N2[C@H]1C(=O)O` [TICARCILLIN], the minimal inhibitory concentration (MIC) against Aeromonas caviae [1] was 2050 µg/mL (≈ 5330 µM); in the assay on Escherichia coli [5], 4 µg/mL (≈ 10.4 µM); in the assay on Escherichia coli [3], 512 µg/mL (≈ 1330 µM); in the assay with Escherichia coli [4] it was 1020 µg/mL (≈ 2660 µM).

As a reminder, the MIC is the lowest concentration found to suppress growth.

The values are drawn from ChEMBL document CHEMBL1137670, “First occurrence of an IMP metallo-beta-lactamase in Aeromonas caviae: IMP-19 in an isolate from France” (2007).
